Experimental data from article PMC9524259 (Journal of medicinal chemistry, 2022).
pIC50: −log10 of the molar value. “Also recorded” adds a separate entry of the source. Blank lines part the entries; values can stand above or below the compound they belong to.

Key:
[1] = tested on: MDA-MB-231 cells; assay: Antiproliferative MTT assay, MDA-MB-231; type: cell-based; conditions: for pIC50: read-out: MDA-MB-231 IC50, 72 h with drug, MTT assay
[2] = tested on: A549 cells; assay: Antiproliferative MTT assay, A549; type: cell-based; conditions: for pIC50: read-out: A549 IC50, 72 h with drug, MTT assay
[3] = tested on: MDA-MB-231 cells; assay: Clonogenic assay, MDA-MB-231; type: cell-based; conditions: 48 h treatment then 7 days fresh media
Procedure, shortened: (§1)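 Cells were seeded at 125 cells/mL in 6-well plates and left overnight to attach. Test compound was applied at two concentrations for 48 h at 37 °C, then removed. Fresh medium followed, changed every alternate day, for 7 days. Cells were washed in PBS, fixed in 4% paraformaldehyde and stained with 0.2% crystal violet for 1 h. Colonies of >50 cells were counted, and % growth was calculated relative to control; mean ± SD, n = 3.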

[4] = molecular target: T1, gankyrin (Homo sapiens, UniProt O75832); assay: Protein thermal shift; type: binding; conditions: Table S1
T1 sequence (O75832 1-226): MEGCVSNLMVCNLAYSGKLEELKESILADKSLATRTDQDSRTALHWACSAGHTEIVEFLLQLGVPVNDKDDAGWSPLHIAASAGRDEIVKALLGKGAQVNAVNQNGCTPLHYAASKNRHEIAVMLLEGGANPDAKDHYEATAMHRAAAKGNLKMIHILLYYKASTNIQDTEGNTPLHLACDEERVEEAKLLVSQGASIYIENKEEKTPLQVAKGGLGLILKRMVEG

[5] = molecular target: T1, gankyrin; assay: Circular dichroism spectra and thermal denaturation; type: binding; conditions: for CD spectra: α-helical (secondary structure) content of gankyrin: 100 nM to 1.5 μM compound, minima at 208 and 222 nm; for thermal denaturation of gankyrin monitored at 217 nm: 1.5 μM compound, 5 – 90 °C; for gankyrin precipitation in CD sample (visual examination): in presence of compound
Procedure, shortened: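 Gankyrin, His6-tagged, was expressed in LB cultures with 1 mM IPTG induction at 25 °C for ~5 h. It was purified by Ni-IMAC, the tag cut with TEV, then dialysed and re-passed over Ni-IMAC. CD was run in 1x PBS, 0.5% DMSO, pH 7.4, in a 1 mm cuvette, with test compound at 100 nM–1.5 μM. Spectra covered 190–260 nm with six accumulations. Thermal melts were read at 217 nm, 5–90 °C, 1 °C/min.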

[6] = tested on: MDA-MB-231 cells; assay: Western blot of TSP levels, MDA-MB-231; type: cell-based; conditions: 48 h; for p53 levels: mutant p53
Procedure, shortened: (§2)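 Cells in 10 cm dishes were treated 48 h with varying concentrations of test compound (0.5% DMSO final) or DMSO alone. HuH6 and MDA-MB-231 were grown in DMEM/10% FBS; A549 in RPMI 1640. Harvested cells were lysed in RIPA with protease/phosphatase inhibitors, on ice for 60 min. Equal protein (15 μg) was run under reducing conditions and blotted to PVDF. Probes were p53, phospho-p53 S6 and S15, Rb, gankyrin, and cyclophilin.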

[7] = tested on: MDA-MB-231 spheroids; assay: Live-dead cell assay, MDA-MB-231 spheroids; type: cell-based; conditions: day 15, IC50 and half IC50 concentrations
Procedure, shortened: (§3)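 Spheroids from the growth study were stained after day 15 with calcein AM (live) and EthD-III (dead). Incubation was 30 min in the dark at room temperature, followed by fluorescence imaging at 4X. Live and dead signal were quantified; mean ± SD, n = 4.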

[8] = tested on: A549 cells; assay: Clonogenic assay, A549; type: cell-based; conditions: 0.15 μM, 48 h treatment then 7 days fresh media
Procedure, shortened: as §1

[9] = tested on: A549 cells; assay: Western blot of TSP levels, A549; type: cell-based; conditions: 48 h
Procedure, shortened: as §2

[10] = tested on: A549 cells; assay: Cell cycle analysis, A549; type: cell-based; conditions: 0.3 μM, 72 h
[11] = molecular target: T2, gankyrin in A549 cells (Homo sapiens, UniProt O75832); assay: Cellular thermal shift assay; type: cell-based; conditions: 0.3 μM, 48 h
T2 sequence (O75832 1-226): T1 sequence (O75832 1-226)

[12] = tested on: A549 spheroids; assay: Live-dead cell assay, A549 spheroids; type: cell-based; conditions: day 15, both concentrations
Procedure, shortened: as §3

[13] = tested on: HuH6 cells; assay: Western blot of TSP levels, HuH6; type: cell-based, human; conditions: 48 h (Figure S1)
Procedure, shortened: as §2

[14] = tested on: MDA-MB-231 cells; assay: Cell cycle analysis, MDA-MB-231; type: cell-based; conditions: 2 μM, 72 h
Procedure, shortened: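 MDA-MB-231 cells in 10 cm dishes were exposed to 2 μM test compound (0.1% DMSO final) or DMSO alone for 72 h. Harvested cells were normalized, fixed in 70% ethanol at −20 °C overnight, pelleted and stained with a PI kit for 40 min at 37 °C. Analysis was by flow and imaging cytometry; mean ± SD, n = 3.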

[15] = molecular target: T3, gankyrin in MDA-MB-231 cells (Homo sapiens, UniProt O75832); assay: Cellular thermal shift assay; type: cell-based; conditions: 2 μM, 48 h
T3 sequence (O75832 1-226): T1 sequence (O75832 1-226)
Procedure, shortened: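 Intact MDA-MB-231 cells were treated 48 h with 2 μM test compound (0.5% DMSO final) or DMSO. Cells were split into aliquots and heated separately at 50, 53, 56, 59, 62 and 65 °C. Lysis was in RIPA on ice for 60 min, then lysates were cleared at 15,000 rpm, 15 min, 4 °C. Equal protein was immunoblotted for gankyrin with actin as reference, and melt curves were built; mean ± SD, n = 3.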

Compound: COC(=O)c1ccc(-n2cc(CCCC(=O)Nc3ccc(C)cc3)nn2)cc1 [Compound 20, Methyl p-{4-[3-(N-p-tolylcarbamoyl)propyl]-1H-1,2,3-triazol-1-yl}benzoate]
improvement in antiproliferative activity against MDA-MB-231 as compared to cjoc42 [1]: 8–10 fold

Compound: COC(=O)c1ccc(-n2cc(CCCC(=S)Nc3ccc(C)cc3)nn2)cc1 [Compound 21, Methyl p-{4-[3-(p-tolylcarbamthioyl)propyl]-1H-1,2,3-triazol-1-yl}benzoate]
improvement in antiproliferative activity against A549 as compared to cjoc42 [2]: ~10 fold
improvement in antiproliferative activity against MDA-MB-231 as compared to cjoc42 [1]: 8–10 fold

Compound: COC(=O)c1ccc(-n2cc(CCCNC(=O)Nc3ccc(C)cc3)nn2)cc1 [Compound 26, Methyl p-(4-{3-[3-(p-tolyl)ureido]propyl}−1H-1,2,3-triazol-1-yl)benzoate]
improvement in antiproliferative activity against MDA-MB-231 as compared to cjoc42 [1]: 8–10 fold

Compound: COC(=O)c1ccc(-n2cc(CCCOc3ccc(C)cc3)nn2)cc1 [Compound 33, Methyl p-{4-[3-(p-tolyloxy)propyl]-1H-1,2,3-triazol-1-yl}benzoate]
improvement in antiproliferative activity against MDA-MB-231 as compared to cjoc42 [1]: 8–10 fold

Compound: Methyl p-{4-[3-(p-toluoxy)propyl]-1H-1,2,3-triazol-1-yl}benzoate [Compound 25]
pIC50 [2]: < 4.00
pIC50 [1]: < 4.00

Compound: Methyl p-{4-[3-(p-tolylcarbamthioyl)propyl]-1H-1,2,3-triazol-1-yl}benzoate [Compound 24]
pIC50 [2]: < 4.00
pIC50 [1]: 4.08

More lines, main results first:

gankyrin binding by protein thermal shift [4]: effectively bind gankyrin
Compound: Cc1ccc(NC(=O)CCCn2cc(-c3ccc(C(F)(F)F)cc3)nn2)cc1 [Compound 51b, N-p-Tolyl4-{4-[p-(trifluoromethyl)phenyl]-1H-1,2,3-triazol-1-yl}butyramide]
% colony growth ([3]; 2.30 μM): 60.3%
CD spectra: α-helical (secondary structure) content of gankyrin [5]: enhancement in the 222 nm spectral minimum; also recorded: signal enhancement
thermal denaturation of gankyrin monitored at 217 nm [5]: complete denaturation across the entire measured temperature range
Rb levels [6]: increase in Rb levels
gankyrin levels [6]: remained relatively unchanged
p53 levels [6]: relatively unchanged levels of p53
green fluorescence intensity (live cells) [7]: decrease in green intensity (live cells)
red fluorescence intensity (dead cells) [7]: increase in red fluorescence intensity (dead cells)

gankyrin binding by protein thermal shift [4]: effectively bind gankyrin
gankyrin precipitation in CD sample (visual examination) [5]: only showed marginal precipitation
Compound: COC(=O)c1ccc(-c2cn(CCCC(=O)Nc3ccc(-c4ccccc4)cc3)nn2)cc1 [Compound 51c, Methyl p-{1-[3-(N-4-biphenylylcarbamoyl)propyl]-1H-1,2,3-triazol-4-yl}benzoate]
% colony growth [8]: 61.9%
CD spectra: α-helical (secondary structure) content of gankyrin [5]: weakening of secondary structure content in gankyrin
thermal denaturation of gankyrin monitored at 217 nm [5]: complete denaturation across the entire measured temperature range
Rb levels [9]: increased Rb levels
gankyrin levels [9]: remained relatively unchanged
p53 levels [9]: relatively unchanged p53 levels
phosphorylated p53 (Ser6) levels [9]: increase the expression levels of phosphorylated p53 (Ser6)
phosphorylated p53 (Ser15) levels [9]: also increased phosphorylated p53 (Ser15) expression levels
cell population in the S and G2/M phases [10]: significantly decreasing the cell population in the S and G2/M phases
cells in the G0/G1 phase [10]: significant increase in the number of cells in the G0/G1 phase
gankyrin thermal stability (CETSA) [11]: significant ability to decrease gankyrin thermal stability
green intensity (live cells) [12]: dose-dependent decrease in green intensity
red intensity (dead cells) [12]: increase in red intensity

gankyrin binding by protein thermal shift [4]: effectively bind gankyrin
gankyrin precipitation in CD sample (visual examination) [5]: only showed marginal precipitation
gankyrin thermal stability (CETSA) [15]: significantly decreased
Compound: O=C(CCCn1cc(-c2ccc(C(F)(F)F)cc2)nn1)Nc1ccc(-c2ccccc2)cc1 [Compound 51d, N-4-Biphenylyl4-{4-[p-(trifluoromethyl)phenyl]-1H-1,2,3-triazol-1-yl}butyramide]
% colony growth ([3]; 1.0 μM): 72.4%
CD spectra: α-helical (secondary structure) content of gankyrin [5]: weakening of secondary structure content in gankyrin
thermal denaturation of gankyrin monitored at 217 nm [5]: maintained gankyrin’s expected two-state transition but unfolded at an accelerated rate
Rb levels [6]: increase in Rb levels
gankyrin levels [6]: remained relatively unchanged
p53 levels [6]: relatively unchanged levels of p53
p53 and Rb levels [13]: increased levels of both p53 and Rb
cell population in the G2/M phase [14]: decrease in the cell population in the G2/M phase
cell population in the S phase [14]: relatively unchanged
cells in the G0/G1 phase [14]: significant increase in the number of cells in the G0/G1 phase
green fluorescence intensity (live cells) [7]: significant decrease in green fluorescence intensity (live cells)
red fluorescence intensity (dead cells) [7]: significant increase in red fluorescence intensity (dead cells)
